Laboratory results: ChEMBL document CHEMBL1144570, “C6-(N,N-butyl-methyl-heptanamide) derivatives of estrone and estradiol as inhibitors of type 1 17beta-hydroxysteroid dehydrogenase: Chemical synthesis and biological evaluation” (2007)
Calls of active or inactive are those of the source. No cut-off for these calls is given here.

target: T1, 17-beta-hydroxysteroid dehydrogenase type 1 (Homo sapiens) (UniProt P14061); assay: Inhibition of 17beta-HSD1 over-expressed in intact T47D cells at 1 uM; type: cell-based; conditions: not given
T1 sequence (whole entry): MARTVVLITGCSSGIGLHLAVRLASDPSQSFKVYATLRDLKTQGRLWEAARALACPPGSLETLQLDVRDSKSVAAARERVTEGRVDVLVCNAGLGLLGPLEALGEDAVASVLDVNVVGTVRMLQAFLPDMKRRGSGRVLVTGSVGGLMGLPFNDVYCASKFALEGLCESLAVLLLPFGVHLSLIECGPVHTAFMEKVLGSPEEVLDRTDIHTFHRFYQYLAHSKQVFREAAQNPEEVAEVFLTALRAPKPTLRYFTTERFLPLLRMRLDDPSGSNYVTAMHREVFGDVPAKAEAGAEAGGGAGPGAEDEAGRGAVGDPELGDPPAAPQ
Summary of the method: (§1)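 Intact T-47D cells, which express endogenous type 1 17β-HSD, were seeded at 3×10^4 cells/well in proliferation assay medium. After 48 h, [4-14C]-E1 (60 nM) and inhibitor in ethanol (0.5% v/v) were added in fresh medium for 24 h. Labelled E1 and E2 were extracted and quantified. Values are the mean of two experiments in triplicate, SD < ±5%.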

Compound | inhibition [%]
CCCCN(C)C(=O)CCCCCC[C@@H]1C[C@@H]2[C@H](CC[C@]3(C)[C@@H](O)CC[C@@H]23)c2cc(OC)c(O)cc21 | 32
C[C@]12CC[C@@H]3c4ccc(O)cc4CC[C@H]3[C@@H]1CCC2=O | 85
CCCCN(C)C(=O)CCCCCC[C@H]1C[C@@H]2[C@H](CC[C@]3(C)C(=O)CC[C@@H]23)c2ccc(O)cc21 | 19

target: T1, 17-beta-hydroxysteroid dehydrogenase type 1 (Homo sapiens); assay: Inhibition of 17beta-HSD1 over-expressed in homogenated HEK293 cells at 0.1 uM; type: cell-based; conditions: not given
Summary of the method: (§2)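 Homogenate of HEK-293 cells overexpressing type 1 17β-HSD. Reductive conversion of E1 (100 nM) to E2 with NADH cofactor. Percent inhibition from one run in triplicate, SD < ±5%.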

Compound | inhibition [%]
C[C@]12CC[C@@H]3c4ccc(O)cc4CC[C@H]3[C@@H]1CCC2=O | 19
CCCCN(C)C(=O)CCCCCC[C@H]1C[C@@H]2[C@H](CC[C@]3(C)C(=O)CC[C@@H]23)c2ccc(O)cc21 | 3

test system: MCF7; assay: Increase in cell growth of estrogen-starved ER expressing MCF7 cells at 1 uM relative to control after 10 days; type: functional, Homo sapiens; conditions: not given
Summary of the method: (§3)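 Cells were moved to medium with insulin (50 ng/mL) and 5% dextran-coated charcoal-treated FBS to remove estrogens, then seeded at 3000 cells/well. After 48 h, inhibitor dilutions in growth medium were added, with medium replaced every 2 days. Cells were grown 10 days in triplicate. Growth was read with the CellTiter 96 AQueous assay and expressed as % of control (100%).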

Compound | Activity
CCCCN(C)C(=O)CCCCCC[C@@H]1C[C@@H]2[C@H](CC[C@]3(C)[C@@H](O)CC[C@@H]23)c2cc(OC)c(O)cc21 | 1.1

target: T1, 17-beta-hydroxysteroid dehydrogenase type 1 (Homo sapiens); assay: Inhibition of 17beta-HSD1 over-expressed in intact HEK293 cells at 0.1 uM; type: cell-based; conditions: not given
Summary of the method: (§4)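 Transfected HEK-293 cells expressing type 1 17β-HSD were plated at 5000 cells/well. Inhibitors were added in ethanol and incubated 24 h. [4-14C]-E1 (60 nM) was then added for 15 min. Labelled E1 and E2 were extracted from the medium and quantified. Values are the mean of five experiments in quadruplicate, SD < ±8%.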

Compound | inhibition [%]
CCCCN(C)C(=O)CCCCCC[C@@H]1C[C@@H]2[C@H](CC[C@]3(C)[C@@H](O)CC[C@@H]23)c2cc(OC)c(O)cc21 | 13
C[C@]12CC[C@@H]3c4ccc(O)cc4CC[C@H]3[C@@H]1CCC2=O | 8
CCCCN(C)C(=O)CCCCCC[C@H]1C[C@@H]2[C@H](CC[C@]3(C)C(=O)CC[C@@H]23)c2ccc(O)cc21 | 3

test system: MCF7; assay: Increase in cell growth of estrogen-starved ER expressing MCF7 cells at 0.01 uM relative to control after 10 days; type: functional, Homo sapiens; conditions: not given; summary of the method: as §3

Compound | Activity
CCCCN(C)C(=O)CCCCCC[C@@H]1C[C@@H]2[C@H](CC[C@]3(C)[C@@H](O)CC[C@@H]23)c2cc(OC)c(O)cc21 | 1.7

target: T2, 3-keto-steroid reductase/17-beta-hydroxysteroid dehydrogenase 7 (Homo sapiens) (UniProt P56937); assay: Inhibition of 17beta-HSD7 over-expressed in intact HEK293 cells at 1 uM; type: cell-based; conditions: not given
T2 sequence (whole entry): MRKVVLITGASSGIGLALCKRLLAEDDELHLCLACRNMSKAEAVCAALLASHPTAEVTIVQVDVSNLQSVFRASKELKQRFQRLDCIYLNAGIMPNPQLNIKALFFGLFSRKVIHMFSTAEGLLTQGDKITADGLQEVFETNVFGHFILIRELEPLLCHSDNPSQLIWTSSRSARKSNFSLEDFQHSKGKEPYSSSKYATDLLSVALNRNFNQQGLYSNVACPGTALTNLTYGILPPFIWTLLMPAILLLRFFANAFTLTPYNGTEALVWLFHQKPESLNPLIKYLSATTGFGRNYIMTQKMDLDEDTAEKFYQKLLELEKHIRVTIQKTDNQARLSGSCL
Summary of the method: (§5)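 Intact transfected HEK-293 cells expressing type 7 17β-HSD. Inhibition of reductive conversion of E1 (60 nM) to E2. One run in triplicate, SD < ±5%.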

Compound | inhibition [%]
CCCCN(C)C(=O)CCCCCC[C@@H]1C[C@@H]2[C@H](CC[C@]3(C)[C@@H](O)CC[C@@H]23)c2cc(OC)c(O)cc21 | 0
C[C@]12CC[C@@H]3c4ccc(O)cc4CC[C@H]3[C@@H]1CCC2=O | 0
CCCCN(C)C(=O)CCCCCC[C@H]1C[C@@H]2[C@H](CC[C@]3(C)C(=O)CC[C@@H]23)c2ccc(O)cc21 | 5

test system: T47D; assay: Effect on cell proliferation of estrogen-starved ER expressing T47D cells at 1 uM relative to control after 10 days; type: functional, cell-based; conditions: Homo sapiens; summary of the method: as §3

Compound | Activity
CCCCN(C)C(=O)CCCCCC[C@@H]1C[C@@H]2[C@H](CC[C@]3(C)[C@@H](O)CC[C@@H]23)c2cc(OC)c(O)cc21 | inactive

target: T1, 17-beta-hydroxysteroid dehydrogenase type 1 (Homo sapiens); assay: Inhibition of 17beta-HSD1 overexpressed in homogenated HEK293 cells at 1 uM; type: cell-based; conditions: not given; summary of the method: as §2

Compound | inhibition [%]
C[C@]12CC[C@@H]3c4ccc(O)cc4CC[C@H]3[C@@H]1CCC2=O | 59
CCCCN(C)C(=O)CCCCCC[C@H]1C[C@@H]2[C@H](CC[C@]3(C)C(=O)CC[C@@H]23)c2ccc(O)cc21 | 16

target: T1, 17-beta-hydroxysteroid dehydrogenase type 1 (Homo sapiens); assay: Inhibition of 17beta-HSD1 over-expressed in intact HEK293 cells at 10 uM; type: cell-based; conditions: not given; summary of the method: as §4

Compound | inhibition [%]
CCCCN(C)C(=O)CCCCCC[C@@H]1C[C@@H]2[C@H](CC[C@]3(C)[C@@H](O)CC[C@@H]23)c2cc(OC)c(O)cc21 | 28
C[C@]12CC[C@@H]3c4ccc(O)cc4CC[C@H]3[C@@H]1CCC2=O | 83
CCCCN(C)C(=O)CCCCCC[C@H]1C[C@@H]2[C@H](CC[C@]3(C)C(=O)CC[C@@H]23)c2ccc(O)cc21 | 14

target: T1, 17-beta-hydroxysteroid dehydrogenase type 1 (Homo sapiens); assay: Inhibition of 17beta-HSD1 over-expressed in intact HEK293 cells at 1 uM; type: cell-based; conditions: not given; summary of the method: as §4

Compound | inhibition [%]
CCCCN(C)C(=O)CCCCCC[C@@H]1C[C@@H]2[C@H](CC[C@]3(C)[C@@H](O)CC[C@@H]23)c2cc(OC)c(O)cc21 | 15
C[C@]12CC[C@@H]3c4ccc(O)cc4CC[C@H]3[C@@H]1CCC2=O | 38
CCCCN(C)C(=O)CCCCCC[C@H]1C[C@@H]2[C@H](CC[C@]3(C)C(=O)CC[C@@H]23)c2ccc(O)cc21 | 5

target: T1, 17-beta-hydroxysteroid dehydrogenase type 1 (Homo sapiens); assay: Inhibition of 17beta-HSD1 over-expressed in intact T47D cells at 10 uM; type: cell-based; conditions: not given; summary of the method: as §1

Compound | inhibition [%]
CCCCN(C)C(=O)CCCCCC[C@@H]1C[C@@H]2[C@H](CC[C@]3(C)[C@@H](O)CC[C@@H]23)c2cc(OC)c(O)cc21 | 81
C[C@]12CC[C@@H]3c4ccc(O)cc4CC[C@H]3[C@@H]1CCC2=O | 93
CCCCN(C)C(=O)CCCCCC[C@H]1C[C@@H]2[C@H](CC[C@]3(C)C(=O)CC[C@@H]23)c2ccc(O)cc21 | 71

target: T3, Very-long-chain 3-oxoacyl-CoA reductase (Homo sapiens) (UniProt Q53GQ0); assay: Inhibition of 17beta-HSD12 over-expressed in intact HEK293 cells at 10 uM; type: cell-based; conditions: not given
T3 sequence (whole entry): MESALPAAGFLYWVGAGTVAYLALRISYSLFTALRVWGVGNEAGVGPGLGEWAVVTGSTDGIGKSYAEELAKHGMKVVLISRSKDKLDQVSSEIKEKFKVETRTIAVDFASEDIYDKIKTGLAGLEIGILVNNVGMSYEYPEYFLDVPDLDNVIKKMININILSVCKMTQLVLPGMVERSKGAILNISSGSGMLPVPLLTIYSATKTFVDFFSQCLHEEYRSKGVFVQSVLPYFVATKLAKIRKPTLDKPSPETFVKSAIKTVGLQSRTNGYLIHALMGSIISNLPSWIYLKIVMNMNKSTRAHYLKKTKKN
Summary of the method: (§6)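 Transfected HEK-293 cells expressing type 12 17β-HSD were plated at 1.5×10^5 cells/well. Inhibitor in ethanol plus [4-14C]-E1 (60 nM) were added in fresh medium for 24 h. E1 to E2 conversion was quantified after steroid extraction. Values are the mean of two experiments in triplicate, SD < ±5%.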

Compound | inhibition [%]
CCCCN(C)C(=O)CCCCCC[C@@H]1C[C@@H]2[C@H](CC[C@]3(C)[C@@H](O)CC[C@@H]23)c2cc(OC)c(O)cc21 | 22
C[C@]12CC[C@@H]3c4ccc(O)cc4CC[C@H]3[C@@H]1CCC2=O | 0
CCCCN(C)C(=O)CCCCCC[C@H]1C[C@@H]2[C@H](CC[C@]3(C)C(=O)CC[C@@H]23)c2ccc(O)cc21 | 44

target: T2, 3-keto-steroid reductase/17-beta-hydroxysteroid dehydrogenase 7 (Homo sapiens); assay: Inhibition of 17beta-HSD7 over-expressed in intact HEK293 cells at 10 uM; type: cell-based; conditions: not given; summary of the method: as §5

Compound | inhibition [%]
CCCCN(C)C(=O)CCCCCC[C@@H]1C[C@@H]2[C@H](CC[C@]3(C)[C@@H](O)CC[C@@H]23)c2cc(OC)c(O)cc21 | 17
C[C@]12CC[C@@H]3c4ccc(O)cc4CC[C@H]3[C@@H]1CCC2=O | 0
CCCCN(C)C(=O)CCCCCC[C@H]1C[C@@H]2[C@H](CC[C@]3(C)C(=O)CC[C@@H]23)c2ccc(O)cc21 | 29

target: T1, 17-beta-hydroxysteroid dehydrogenase type 1 (Homo sapiens); assay: Inhibition of 17beta-HSD1 over-expressed in intact T47D cells at 0.1 uM; type: cell-based; conditions: not given; summary of the method: as §1

Compound | inhibition [%]
CCCCN(C)C(=O)CCCCCC[C@@H]1C[C@@H]2[C@H](CC[C@]3(C)[C@@H](O)CC[C@@H]23)c2cc(OC)c(O)cc21 | 11
C[C@]12CC[C@@H]3c4ccc(O)cc4CC[C@H]3[C@@H]1CCC2=O | 36
CCCCN(C)C(=O)CCCCCC[C@H]1C[C@@H]2[C@H](CC[C@]3(C)C(=O)CC[C@@H]23)c2ccc(O)cc21 | 7

test system: T47D; assay: Increase in cell growth of estrogen-starved ER expressing T47D cells at 0.01 uM relative to control after 10 days; type: functional, Homo sapiens; conditions: not given; summary of the method: as §3

Compound | Activity
CCCCN(C)C(=O)CCCCCC[C@@H]1C[C@@H]2[C@H](CC[C@]3(C)[C@@H](O)CC[C@@H]23)c2cc(OC)c(O)cc21 | 2.3

target: T3, Very-long-chain 3-oxoacyl-CoA reductase (Homo sapiens); assay: Inhibition of 17beta-HSD12 over-expressed in intact HEK293 cells at 1 uM; type: cell-based; conditions: not given; summary of the method: as §6

Compound | inhibition [%]
CCCCN(C)C(=O)CCCCCC[C@@H]1C[C@@H]2[C@H](CC[C@]3(C)[C@@H](O)CC[C@@H]23)c2cc(OC)c(O)cc21 | 0
C[C@]12CC[C@@H]3c4ccc(O)cc4CC[C@H]3[C@@H]1CCC2=O | 0
CCCCN(C)C(=O)CCCCCC[C@H]1C[C@@H]2[C@H](CC[C@]3(C)C(=O)CC[C@@H]23)c2ccc(O)cc21 | 3
